pIC50: −log10 of the molar value.
What was measured:
[1] = target: Platelet glycoprotein 4 (Mus musculus) (UniProt Q08857); experiment: Modulation of CD36 receptor in mouse RAW 264.7 cells assessed as inhibition of R-FSL-1-induced CCl-2 production at competitive receptor binding assay IC50 concentration pretreated for 30 mins followed by R-FSL-1 stimulation measured after 19 hrs by ELISA relative to R-FSL-1; type: cell-based; set-up: scale not given: the % may be the effect or the level left
[2] = target: Platelet glycoprotein 4 (Mus musculus) (UniProt Q08857); experiment: Modulation of CD36 receptor in mouse BMA3.1A7 cells assessed as inhibition of R-FSL-1-induced IL-1beta production […] measured after 4 hrs by ELISA; type: cell-based; details: filed as modulator, time 4.5 hrs
[3] = target: Platelet glycoprotein 4 (Mus musculus) (UniProt Q08857); experiment: Modulation of CD36 receptor in mouse BMA3.1A7 cells assessed as inhibition of R-FSL-1-induced IL-1beta production at competitive receptor binding assay IC50 concentration pretreated for 30 mins followed by R-FSL-1 stimulation measured after 4 hrs by ELISA relative to R-FSL-1; type: cell-based; set-up: scale not given: the % may be the effect or the level left; details: time 4.5 hrs
[4] = target: Platelet glycoprotein 4 (Mus musculus) (UniProt Q08857); experiment: Modulation of CD36 receptor in mouse RAW 264.7 cells assessed as inhibition of R-FSL-1-induced CCL-2 production pretreated for 30 mins followed by R-FSL-1 stimulation measured after 4 hrs by ELISA; type: cell-based; details: RAW264.7, filed as modulator, time 4.5 hrs
How it was run: (§1)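 RAW 264.7 cells seeded at 1.5 × 10^5 per well and weaned overnight in DMEM with 1% pen/strep. Medium then changed to DMEM with 0.2% BSA. Cells pretreated 30 min with peptide at 10^-7 M, with linear [azaTyr4]-GHRP-6 as reference. Stimulated with R-FSL-1 at 300 ng/mL for 4 h at 37 °C. TNF-α or CCL-2 in supernatant measured by ELISA. Inhibition % = (FSL-1 − treated)/(FSL-1 − basal) × 100.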

Platelet glycoprotein 4 = Platelet glycoprotein 4 (Rattus norvegicus, UniProt Q07969); experiment: Displacement of [125I]-Tyr-Bpa-Ala-hexarelin from rat CD36 receptor in heart tissue membrane incubated for 60 mins by competitive receptor binding assay; type: cell membranes
Sequence of Platelet glycoprotein 4 (Q07969 whole entry): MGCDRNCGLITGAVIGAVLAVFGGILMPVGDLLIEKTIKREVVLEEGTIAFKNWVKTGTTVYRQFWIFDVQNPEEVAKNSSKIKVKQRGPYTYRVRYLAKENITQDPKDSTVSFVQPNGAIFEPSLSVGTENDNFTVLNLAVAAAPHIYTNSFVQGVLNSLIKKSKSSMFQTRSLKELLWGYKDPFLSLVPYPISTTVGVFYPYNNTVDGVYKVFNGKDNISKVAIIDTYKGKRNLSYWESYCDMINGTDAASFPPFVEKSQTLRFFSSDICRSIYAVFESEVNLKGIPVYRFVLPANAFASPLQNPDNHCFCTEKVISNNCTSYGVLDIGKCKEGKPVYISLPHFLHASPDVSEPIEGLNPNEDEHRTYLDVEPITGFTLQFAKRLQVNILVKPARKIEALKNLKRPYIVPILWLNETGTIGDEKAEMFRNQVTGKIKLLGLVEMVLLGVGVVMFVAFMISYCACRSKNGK
How it was run: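 Rat heart membranes (50 μg) incubated in the dark with 250,000 cpm [125I]-Tyr-Bpa-Ala-hexarelin in 50 mM Tris-HCl pH 7.4, 2 mM EGTA, 0.05% bacitracin, with competitor at 0.1–10 μM; hexarelin as reference. Nonspecific binding defined with 50 μM peptide. 60 min at 22 °C, then UV photolysis at 365 nm for 15 min at 4 °C. Pellets resolved on 7.5% SDS-PAGE.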

[5] = target: Platelet glycoprotein 4 (Mus musculus) (UniProt Q08857); experiment: Modulation of CD36 receptor in mouse RAW 264.7 cells assessed as inhibition of R-FSL-1-induced NO production at competitive receptor binding assay IC50 concentration pretreated for 30 mins followed by R-FSL-1 stimulation measured after 19 hrs by fluorescence plate reader assay relative to R-FSL-1; type: cell-based; set-up: scale not given: the % may be the effect or the level left; details: RAW264.7, time 1170.0 min
[6] = target: Platelet glycoprotein 4 (Mus musculus) (UniProt Q08857); experiment: Modulation of CD36 receptor in mouse RAW 264.7 cells assessed as inhibition of R-FSL-1-induced TNFalpha production at competitive receptor binding assay IC50 concentration pretreated for 30 mins followed by R-FSL-1 stimulation measured after 19 hrs by ELISA relative to R-FSL-1; type: cell-based; set-up: scale not given: the % may be the effect or the level left; details: RAW264.7, time 19.5 hrs
[7] = target: Platelet glycoprotein 4 (Mus musculus) (UniProt Q08857); experiment: Modulation of CD36 receptor in mouse RAW 264.7 cells assessed as inhibition of R-FSL-1-induced TNFalpha production pretreated for 30 mins followed by R-FSL-1 stimulation measured after 4 hrs by ELISA; type: cell-based; details: RAW264.7, filed as modulator, time 4.5 hrs; how it was run: as §1
[8] = target: Platelet glycoprotein 4 (Mus musculus) (UniProt Q08857); experiment: Modulation of CD36 receptor in mouse RAW 264.7 cells assessed as inhibition of R-FSL-1-induced NO production pretreated for 30 mins followed by R-FSL-1 stimulation measured after 1140 min by fluorescence plate reader assay; type: cell-based; details: RAW264.7, filed as modulator, time 1170.0 min
How it was run: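 RAW 264.7 cells seeded at 1.5 × 10^5 per well in DMEM with pen/strep. After 2 h, medium changed to DMEM with 0.2% BSA containing peptide. Cells stimulated with R-FSL-1 at 300 ng/mL for 19 h. Nitrite in 25 μL supernatant reacted with 0.5 μg 2,3-diaminonaphthalene in 50 mM phosphate pH 7.5, 15 min at room temperature in the dark, stopped with NaOH. Fluorescence read.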

Sequence of Platelet glycoprotein 4 (Mus musculus) (Q08857 whole entry): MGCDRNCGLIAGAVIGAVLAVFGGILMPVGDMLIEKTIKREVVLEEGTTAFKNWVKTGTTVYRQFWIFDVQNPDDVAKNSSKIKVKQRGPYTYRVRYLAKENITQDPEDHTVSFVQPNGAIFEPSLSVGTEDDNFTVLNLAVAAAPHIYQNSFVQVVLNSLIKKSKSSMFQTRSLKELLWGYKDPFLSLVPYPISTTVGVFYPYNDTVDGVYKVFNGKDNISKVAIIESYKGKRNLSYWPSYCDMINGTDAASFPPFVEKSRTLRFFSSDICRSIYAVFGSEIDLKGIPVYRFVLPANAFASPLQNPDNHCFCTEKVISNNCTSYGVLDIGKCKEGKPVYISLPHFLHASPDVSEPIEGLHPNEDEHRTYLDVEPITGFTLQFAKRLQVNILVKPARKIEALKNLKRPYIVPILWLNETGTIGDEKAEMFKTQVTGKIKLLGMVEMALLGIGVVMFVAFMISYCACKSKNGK

SMILES	Activity ([1]; RAW264.7, time 19.5 hrs) [%]	Activity [2] [pmol]	Activity [3] [%]	Activity [4] [pmol]	pIC50 (Platelet glycoprotein 4)	Activity [5] [%]	Activity [6] [%]	Activity [7] [pmol]	Activity [8] [µM]	Activity ([1]; RAW264.7, filed as modulator, time 19.5 hrs) [%]	Activity ([3]; filed as modulator) [%]
C=CCN1CC#CCN(N)C(=O)N[C@H](Cc2c[nH]c3ccccc23)C(=O)N[C@@H](C)C(=O)N[C@@H](Cc2c[nH]c3ccccc23)C(=O)N[C@H](Cc2ccccc2)C(=O)N[C@H](C(N)=O)CCCC1	6	388	7	1040	< 4.30	5	2	4900	2.72		
C=CCN1CC#CCN(NC(=O)[C@H](C)NC(C)=O)C(=O)N[C@H](Cc2c[nH]c3ccccc23)C(=O)N[C@@H](C)C(=O)N[C@@H](Cc2c[nH]c3ccccc23)C(=O)N[C@H](Cc2ccccc2)C(=O)N[C@H](C(N)=O)CCCC1		304	32	707		23	22	4040	2.35	45	
C=CCN1CC#CCN(NC(=O)[C@H](C)N)C(=O)N[C@H](Cc2c[nH]c3ccccc23)C(=O)N[C@@H](C)C(=O)N[C@@H](Cc2c[nH]c3ccccc23)C(=O)N[C@H](Cc2ccccc2)C(=O)N[C@H](C(N)=O)CC1	28	271		857	5.32	27	19	4180	2.26		41
C[C@H](N)C(=O)NN1CC#CCN(CC2CC2)CCCC[C@@H](C(N)=O)NC(=O)[C@@H](Cc2ccccc2)NC(=O)[C@H](Cc2c[nH]c3ccccc23)NC(=O)[C@H](C)NC(=O)[C@@H](Cc2c[nH]c3ccccc23)NC1=O	21	366	13	984	5.51	14	8	4620	2.53		
C=CCN1CC#CCN(NC(=O)[C@H](C)N)C(=O)N[C@@H](C)C(=O)N[C@@H](Cc2c[nH]c3ccccc23)C(=O)N[C@H](Cc2ccccc2)C(=O)N[C@H](C(N)=O)CC1	17	389	6	954	4.99	15	3	4850	2.51		
C=CCN1CC#CCN(NC(=O)[C@H](C)N)C(=O)N[C@H](Cc2c[nH]c3ccccc23)C(=O)N[C@@H](C)C(=O)N[C@@H](Cc2c[nH]c3ccccc23)C(=O)N[C@H](Cc2ccccc2)C(=O)N[C@H](C(N)=O)CCC1	15	411	0	971	4.88	15	8	4650	2.52		
CCCN1CC#CCN(NC(=O)[C@H](C)N)C(=O)N[C@H](Cc2c[nH]c3ccccc23)C(=O)N[C@@H](C)C(=O)N[C@@H](Cc2c[nH]c3ccccc23)C(=O)N[C@H](Cc2ccccc2)C(=O)N[C@H](C(N)=O)CCCC1	13	313	29	918	5.73	4	12	4460	2.75		

— ChEMBL document CHEMBL5034008, “Diversity-Oriented A3-Macrocyclization for Studying Influences of Ring-Size and Shape of Cyclic Peptides: CD36 Receptor Modulators” (J Med Chem, 2021)
